The test system of assay [1] is Rattus norvegicus. Nature of the assay: Antiinflammatory activity against carrageenan-induced edema in Sprague-Dawley rat assessed as right hind paw volume at 10 mg/kg, po administered 4 hrs post challenge measured after 60 mins. Type of assay: functional. The essentials: (§1)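 Rats received intraplantar carrageenan. Right hind paw volume was measured 4 h after the carrageenan injection and compared with saline/carrageenan-treated controls. Oral dosing in CMC vehicle; volume recorded at 60 min after treatment.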

Assay [2] concerns Rattus norvegicus. Kind of assay: Antiinflammatory activity against carrageenan-induced paw edema in Sprague-Dawley rat assessed as paw weight at 10 mg/kg, po administered 4 hrs post challenge measured after 60 mins (reference value: 61.5+/-3.4 g). Type of assay: functional. For orientation: The carrageenan paw model is a standard test of acute inflammation.
Assay [3] relates to Rattus norvegicus. Nature of the assay: Antiinflammatory activity against carrageenan-induced paw edema in Sprague-Dawley rat assessed as paw weight at 10 mg/kg, po administered 4 hrs post challenge measured after 120 mins (reference value: 61.5+/-3.4 g). It is filed as functional.
Assay [4] relates to Rattus norvegicus. Kind of assay: Antiinflammatory activity against carrageenan-induced paw edema in Sprague-Dawley rat assessed as paw weight at 10 mg/kg, po administered 4 hrs post challenge measured after 30 mins (reference value: 61.5+/-3.4 g). Type of assay: functional.
The test system of assay [5] is Rattus norvegicus. Kind of assay: Antiinflammatory activity against carrageenan-induced paw edema in Sprague-Dawley rat assessed as paw weight at 40 mg/kg, po administered 4 hrs post challenge measured after 30 mins (reference value: 63.2+/-3.3 g). Type of assay: functional.
Assay [6] concerns J774. Kind of assay: Selectivity ratio of IC50 for COX1 in mouse J774 cells to IC50 for COX2 in mouse J774 cells. Type of assay: cell-based. The gist of the method:
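Ratio of J774 IC50s, COX-1 over COX-2. For COX-1, cells were pretreated with compound for 15 min, then given 15 μM arachidonic acid for 30 min at 37 °C. For COX-2, cells received E. coli LPS 10 μg/mL for 24 h with compound at 0.01–10 μM. PGE2 was measured by RIA in triplicate wells over three experiments. IC50 came from a sigmoidal fit.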

For assay [7], the system named is Rattus norvegicus. Kind of assay: Antiinflammatory activity against carrageenan-induced paw edema in Sprague-Dawley rat assessed as paw weight at 20 mg/kg, po administered 4 hrs post challenge measured after 120 mins (reference value: 62.5+/-3.1 g). It is filed as functional.
In assay [8] the test system is Aorta. Nature of the assay: Vasorelaxation activity against KCl-induced contraction in isolated Wistar rat thoracic endothelium-denulated aortic rings. Type of assay: functional, tissue-based. The essentials:
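Endothelium-denuded thoracic aortic rings from male Wistar rats (250−350 g); denudation confirmed by <10% relaxation to 10 μM ACh. Rings precontracted with 30 mM KCl; compound added at 3-fold increasing concentrations, 1 nM to 10 μM. Isometric tension recorded. Emax given as % of KCl tone; pIC50 derived. Mean ± standard error of 6−10 experiments; repeated with 1 μM ODQ.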

Assay [9] deals with T1, Prostaglandin G/H synthase 2 (Mus musculus, UniProt Q05769).
T1 sequence (Q05769 whole entry): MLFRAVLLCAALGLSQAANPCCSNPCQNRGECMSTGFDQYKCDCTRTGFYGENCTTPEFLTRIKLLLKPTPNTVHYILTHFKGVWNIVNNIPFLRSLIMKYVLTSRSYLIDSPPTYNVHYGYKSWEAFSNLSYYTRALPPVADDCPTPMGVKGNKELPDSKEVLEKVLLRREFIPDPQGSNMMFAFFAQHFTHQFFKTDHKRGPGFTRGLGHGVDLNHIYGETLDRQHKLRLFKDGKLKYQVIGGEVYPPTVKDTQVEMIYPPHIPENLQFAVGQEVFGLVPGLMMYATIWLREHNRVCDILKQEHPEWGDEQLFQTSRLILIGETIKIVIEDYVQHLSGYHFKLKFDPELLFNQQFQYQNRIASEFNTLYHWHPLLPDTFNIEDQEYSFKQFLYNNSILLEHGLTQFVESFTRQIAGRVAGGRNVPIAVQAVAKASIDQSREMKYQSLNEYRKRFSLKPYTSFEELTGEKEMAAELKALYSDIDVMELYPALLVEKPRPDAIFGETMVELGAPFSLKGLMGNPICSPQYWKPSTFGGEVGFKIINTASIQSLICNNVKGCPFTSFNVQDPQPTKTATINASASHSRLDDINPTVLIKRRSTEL
Nature of the assay: Inhibition of COX-2-mediated PGE2 production in LPS-stimulated mouse J774 cells after 24 hrs by radioimmunoassay. Type of assay: cell-based.

The target in assay [10] is T2, Prostaglandin G/H synthase 1 (Mus musculus) (UniProt P22437).
T2 sequence (whole entry): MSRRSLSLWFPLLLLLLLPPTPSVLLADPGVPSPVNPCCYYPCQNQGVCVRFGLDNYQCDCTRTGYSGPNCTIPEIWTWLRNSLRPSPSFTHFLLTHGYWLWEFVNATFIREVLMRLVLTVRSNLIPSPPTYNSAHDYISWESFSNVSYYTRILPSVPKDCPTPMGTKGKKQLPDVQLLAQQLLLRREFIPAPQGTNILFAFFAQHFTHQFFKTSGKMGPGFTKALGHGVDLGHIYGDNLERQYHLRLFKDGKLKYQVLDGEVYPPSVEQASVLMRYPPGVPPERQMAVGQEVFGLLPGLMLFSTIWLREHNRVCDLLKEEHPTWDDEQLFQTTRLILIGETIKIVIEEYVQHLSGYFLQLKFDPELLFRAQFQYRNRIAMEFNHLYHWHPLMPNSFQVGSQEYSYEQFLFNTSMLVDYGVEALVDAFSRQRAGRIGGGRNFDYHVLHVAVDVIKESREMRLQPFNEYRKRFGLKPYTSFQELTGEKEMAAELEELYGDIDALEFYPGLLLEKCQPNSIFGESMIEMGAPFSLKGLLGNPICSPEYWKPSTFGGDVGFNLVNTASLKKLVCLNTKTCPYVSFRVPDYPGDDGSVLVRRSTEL
Nature of the assay: Inhibition of COX-1-mediated PGE2 production in arachidonic acid-stimulated mouse J774 cells at 1 uM incubated for 15 mins prior to arachidonic acid-challenge by radioimmunoassay. Type of assay: cell-based. The gist of the method:
(§2)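 J774 murine macrophages grown in DMEM with 10% FBS and allowed to adhere for 2 h at 37 °C. Where inhibition exceeded 50%, 0.01–1 μM was also tested. Supernatant PGE2 was measured by RIA as % inhibition versus control, in triplicate wells over three experiments. IC50 came from a sigmoidal variable-slope fit.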

For assay [11], the target named is T2, Prostaglandin G/H synthase 1 (Mus musculus). Kind of assay: Inhibition of COX-1-mediated PGE2 production in arachidonic acid-stimulated mouse J774 cells at 10 uM incubated for 15 mins prior to arachidonic acid-challenge by radioimmunoassay. It is filed as cell-based. The gist of the method:
as §2

For assay [12], the system named is Rattus norvegicus. Kind of assay: Antiinflammatory activity against carrageenan-induced edema in Sprague-Dawley rat assessed as right hind paw volume at 20 mg/kg, po administered 4 hrs post challenge measured after 60 mins. Type of assay: functional. The gist of the method: as §1
The subject of assay [13] is Rattus norvegicus. Kind of assay: Antiinflammatory activity against carrageenan-induced paw edema in Sprague-Dawley rat assessed as paw weight at 40 mg/kg, po administered 4 hrs post challenge measured after 120 mins (reference value: 63.2+/-3.3 g). It is filed as functional.
For assay [14], the target named is T3, Prostaglandin G/H synthase 1 (Mus musculus, UniProt P22437).
T3 sequence (P22437 whole entry): T2 sequence (whole entry)
Nature of the assay: Inhibition of COX-1-mediated PGE2 production in arachidonic acid-stimulated mouse J774 cells incubated for 15 mins prior to arachidonic acid-challenge by radioimmunoassay. It is filed as cell-based. The essentials:
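J774 murine macrophages grown in DMEM with 10% FBS and allowed to adhere for 2 h at 37 °C. Cells were pretreated with compound at 10 μM for 15 min, then given 15 μM arachidonic acid for 30 min at 37 °C. Where inhibition exceeded 50%, 0.01–1 μM was also tested. Supernatant PGE2 was measured by RIA as % inhibition versus control, in triplicate wells over three experiments. IC50 came from a sigmoidal variable-slope fit.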

The test system of assay [15] is Rattus norvegicus. Kind of assay: Antiinflammatory activity against carrageenan-induced paw edema in Sprague-Dawley rat assessed as paw weight at 40 mg/kg, po administered 4 hrs post challenge measured after 60 mins (reference value: 63.2+/-3.3 g). It is filed as functional.
Assay [16] has as its target T2, Prostaglandin G/H synthase 1 (Mus musculus). Nature of the assay: Inhibition of COX-1-mediated PGE2 production in arachidonic acid-stimulated mouse J774 cells at 0.1 uM incubated for 15 mins prior to arachidonic acid-challenge by radioimmunoassay. It is filed as cell-based. The gist of the method:
as §2

Assay [17] concerns Aorta. Kind of assay: Vasorelaxation activity against KCl-induced contraction in isolated Wistar rat thoracic endothelium-denulated aortic rings in the presence of guanylate cyclase inhibitor ODQ. It is filed as functional, tissue-based. The gist of the method:
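Thoracic aortic rings from male Wistar rats (250–350 g), endothelium removed by rubbing; rings relaxing ≥10% to ACh 10 μM on KCl 30 mM tone were discarded. ODQ 1 μM was incubated, then rings were contracted with KCl 30 mM and given 3-fold increasing concentrations of 1 nM–10 μM.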

Assay [18] concerns Rattus norvegicus. Kind of assay: Antiinflammatory activity against carrageenan-induced paw edema in Sprague-Dawley rat assessed as paw weight at 20 mg/kg, po administered 4 hrs post challenge measured after 30 mins (reference value: 62.5+/-3.1 g). Type of assay: functional.
In assay [19] the test system is Rattus norvegicus. Kind of assay: Antiinflammatory activity against carrageenan-induced paw edema in Sprague-Dawley rat assessed as paw weight at 20 mg/kg, po administered 4 hrs post challenge measured after 60 mins (reference value: 62.5+/-3.1 g). It is filed as functional.
Assay [20] deals with Mus musculus. Nature of the assay: Analgesic activity in Swiss albino mouse abdominal constriction model assessed as reduction in acetic acid-induced writhing response for 10 mins at 20 to 40 mg/kg, po administered 30 mins prior to acetic acid-challenge measured after 5 mins relative to vehicle-treated control. It is filed as functional, organism-based. To be noted: Abdomen. The essentials:
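Male Swiss albino mice (23−25 g); 0.6% acetic acid (10 mL/kg) injected ip. Stretching movements counted for 10 min, starting 5 min after administration. Oral doses in carboxymethylcellulose (CMC) vehicle, compared with vehicle-treated mice.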

Assay [21] has as its system Rattus norvegicus. Nature of the assay: Antiinflammatory activity against carrageenan-induced edema in Sprague-Dawley rat assessed as right hind paw volume at 40 mg/kg, po administered 4 hrs post challenge measured after 60 mins. It is filed as functional. The gist of the method: as §1
The test system of assay [22] is Rattus norvegicus. Kind of assay: Antiinflammatory activity against carrageenan-induced paw edema in Sprague-Dawley rat assessed as paw weight at 20 mg/kg, po administered 4 hrs post challenge measured after 120 mins (reference value: 62.6+/-3.1 g). It is filed as functional.
The test system of assay [23] is Rattus norvegicus. Kind of assay: Antiinflammatory activity against carrageenan-induced paw edema in Sprague-Dawley rat assessed as paw weight at 20 mg/kg, po administered 4 hrs post challenge measured after 60 mins (reference value: 62.6+/-3.1 g). It is filed as functional.
The subject of assay [24] is Rattus norvegicus. Nature of the assay: Antiinflammatory activity against carrageenan-induced paw edema in Sprague-Dawley rat assessed as paw weight at 40 mg/kg, po administered 4 hrs post challenge measured after 60 mins (reference value: 61.3+/-3.0 g). Type of assay: functional.
Assay [25] has as its system Rattus norvegicus. Kind of assay: Antiinflammatory activity against carrageenan-induced paw edema in Sprague-Dawley rat assessed as paw weight at 20 mg/kg, po administered 4 hrs post challenge measured after 30 mins (reference value: 62.6+/-3.1 g). It is filed as functional.
Assay [26] concerns Rattus norvegicus. Kind of assay: Antiinflammatory activity against carrageenan-induced paw edema in Sprague-Dawley rat assessed as paw weight at 40 mg/kg, po administered 4 hrs post challenge measured after 120 mins (reference value: 61.3+/-3.0 g). Type of assay: functional.
The test system of assay [27] is Rattus norvegicus. Kind of assay: Antiinflammatory activity against carrageenan-induced paw edema in Sprague-Dawley rat assessed as paw weight at 40 mg/kg, po administered 4 hrs post challenge measured after 30 mins (reference value: 61.3+/-3.0 g). Type of assay: functional.

pIC50: −log10 of the molar value. Calls of active or inactive are those of the source. The calls are words filed in the database; no cut-off is given here.

Three molecules from ChEMBL document CHEMBL1938239, “Novel analgesic/anti-inflammatory agents: diarylpyrrole acetic esters endowed with nitric oxide releasing properties” (J Med Chem, 2011) can be followed below.

Take `Cc1ccc(-c2cc(C(F)(F)F)nn2-c2ccc(S(N)(=O)=O)cc2)cc1` [CELECOXIB]: the Activity in [1] came to 1.36 mL; in assay [2], 57.1 g; in assay [3] it was 54.9 g; in assay [4], 54.3 g.

Consider `Cc1c(CC(=O)OCCCO[N+](=O)[O-])cc(-c2ccc(S(C)(=O)=O)cc2)n1-c1cccc(F)c1`, for which the Activity in [5] was 45.5 g; in assay [7], 40.7 g; in [12], 2.05 mL; in assay [13] it was 36.8 g; in assay [15], 44.9 g; in assay [18] it was 43.2 g. Moreover, the Activity in [19] amounted to 45.1 g; in assay [21] it was 1.96 mL. Further, in assay [6], the Ratio IC50 stood at 151. Besides, the maximal response (Emax) in assay [8] was found to be 39%. In addition, the results for the pIC50 in assay [8], in [9] and in assay [14] were under 5.00, 8.14 and 5.96, respectively. The inhibition in assay [10] came to 50%; in assay [11] it was 75%; in [16], 20%. The result in assay [17] and in [20] was inactive.

Consider `Cc1c(CC(=O)OCCCO)cc(-c2ccc(S(C)(=O)=O)cc2)n1-c1cccc(F)c1`, for which the Ratio IC50 in assay [6] is over 435. Also, the Activity in assay [22] turned out to be 36.4 g; in assay [23], 45.8 g; in [24], 48.8 g; in assay [25], 41.2 g; in [26], 44.4 g; in assay [27] it was 43.1 g. Further, the inhibition in [11] is 0%. In addition, the pIC50 in [14] was under 5.00. In addition, the outcome in assay [20] was inactive.

Usually Emax stands for the greatest response seen or fitted, relative to the assay's reference. By pIC50 is commonly meant the negative decadic logarithm of the IC50, by convention in mol/L. The low end stands for a high IC50, the high end for a low IC50. One may read the inhibition as the change of the read-out against control, counted positive when it falls.
